Data on 13 compounds can be found in ChEMBL document CHEMBL3272291, “Potential hypolipidemic agents derived from 3-hydroxy-17,17-dimethylgona-1,3,5(10),8,11,13-hexaene” (J Med Chem, 1977).

Molecules are shown by their SMILES.

Series [1] relates to Rattus norvegicus. Briefly: Cholesterol-lowering activity in propylthiouracil-induced hypercholesterolemic rat model assessed as change in plasma cholesterol at 20 mg/kg administered intragastrically relative to control. The format is functional. To be noted: route intragastric. The method, boiled down:
(§1)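 Male rats made hypercholesterolemic with propylthiouracil; compounds given intragastrically. Read-out is the percent change in plasma cholesterol concentration versus control. n=8 for control and for treated animals. Significance is by Student's t, with t greater than 1.65 taken as p < 0.05.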

Series [2] has as its system Mus musculus. The series is described as follows: Uterotropic activity in immature mouse assessed as change in uterus weight at 250 mg/kg, sc relative to control. Format: organism-based. Details: dose 250 mg/kg, route subcutaneous. To be noted: in vivo. The method, boiled down:
(§2)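 Immature mice dosed subcutaneously or intragastrically. Uterine weight (mg) is compared between treated and control groups, reported as mean ± spread. n=10 for control and for treated animals.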

The subject of series [3] is Mus musculus. The series is described as follows: Uterotropic activity in immature mouse assessed as change in uterus weight at 625 mg/kg, sc relative to control. The format is organism-based. Details: dose 625 mg/kg, route subcutaneous. To be noted: in vivo. In a few lines:
as §2

For series [4], the system named is Rattus norvegicus. Briefly: Cholesterol-lowering activity in propylthiouracil-induced hypercholesterolemic rat model assessed as change in plasma cholesterol at 10 mg/kg administered intragastrically relative to control. The format is functional. To be noted: route intragastric. The method, boiled down:
as §1

Series [5] relates to Rattus norvegicus. The series is described as follows: Cholesterol-lowering activity in propylthiouracil-induced hypercholesterolemic rat model assessed as change in plasma cholesterol at 5 mg/kg administered intragastrically relative to control. To be noted: route intragastric. The format is functional. In a few lines:
as §1

The test system of series [6] is Mus musculus. Briefly: Uterotropic activity in immature mouse assessed as change in uterus weight at 25 mg/kg, sc relative to control. Format: Functional, organism-based. Details: dose 25 mg/kg, route subcutaneous. To be noted: in vivo. The method, boiled down:
as §2

Series [7] deals with Mus musculus. Briefly: Uterotropic activity in immature mouse assessed as change in uterus weight at 250 mg/kg administered intragastrically relative to control. Format: organism-based. Details: dose 250 mg/kg, route intragastric. To be noted: in vivo, po. In a few lines:
as §2

In series [8] the test system is Rattus norvegicus. The series is described as follows: Hypolipidemic activity in normal rat assessed as reduction in triglyceride level at 0.2 % administered in diet for 5 days. The format is functional. Details: scale not given: the % may be the effect or the level left. The method, boiled down:
(§3)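 Normal rats received compound at 0.2% in the diet. Plasma cholesterol and triglyceride are expressed as % of control. n=8 for control and for treated animals. Significance is by Student's t, with t greater than 1.65 taken as p < 0.05.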

Series [9] concerns Rattus norvegicus. The series is described as follows: Hypolipidemic activity in normal rat assessed as reduction in cholesterol level at 0.2 % administered in diet for 5 days. Details: scale not given: the % may be the effect or the level left. The format is functional. In a few lines: as §3

As to `CC1(C)CCc2c1ccc1c2CCc2cc(O)ccc2-1`, the Activity in series [1] is recorded as -10%; in series [2], 22.6 mg; in [3], 34.9 mg; in series [4], -16%; in series [5], 4%.

Turning to `COc1ccc2c(c1)CCc1c-2ccc2c1CCC2(C)C`, the Activity came out at 22.6 mg in series [2] and 1% in series [4].

On to `CCN(CC)CCOc1ccc2c(c1)CCc1c-2ccc2c1CCC2(C)C.O=C(O)C(=O)O`, for which the Activity is -19% in [4], 16.4 mg in [6] and -14% in [5].

Consider `CC1(C)CCc2c1ccc1c2CCc2cc(OCCN3CCCC3)ccc2-1`, for which the Activity is on record as 8.1 mg in series [7], -17% in [4], 11.2 mg in series [6] and -5% in [5].

Consider `CC(C)(Oc1ccc2c(c1)CCc1c-2ccc2c1CCC2(C)C)C(=O)O`, for which the Activity is 69% in [8]; 8.4 mg in series [7]; -18% in series [4]; 17.2 mg in series [6]; 75% in series [9].

As for `CCOC(=O)C(C)(C)Oc1ccc2c(c1)CCc1c-2ccc2c1CCC2(C)C`, the Activity in series [4] is listed as -9%.

On to `CN1C(=O)[C@@H]2CC[C@@H]1[C@@H](OC(=O)C(C)(C)Oc1ccc3c(c1)CCc1c-3ccc3c1CCC3(C)C)C2`, for which the Activity in [4] is recorded as -4%.

Regarding `CC(Oc1ccc2c(c1)CCc1c-2ccc2c1CCC2(C)C)C(=O)O` (configuration not stated), the Activity in series [4] was determined as 3%.

Turning to `CCOC(=O)COc1ccc2c(c1)CCc1c-2ccc2c1CCC2(C)C`, the Activity in series [4] was 8%.

`CC(C)(CO)Oc1ccc2c(c1)CCc1c-2ccc2c1CCC2(C)C`: the results for the Activity in series [2] and in series [4] were 13.4 mg and -25%, respectively.

Take `COC(=O)CCC(=O)OCC(C)(C)Oc1ccc2c(c1)CCc1c-2ccc2c1CCC2(C)C`: the values for the Activity in [2] and in series [4] were 15.7 mg and -18%, respectively.

Regarding `CC(C)(COC(=O)CCC(=O)O)Oc1ccc2c(c1)CCc1c-2ccc2c1CCC2(C)C`, the Activity in series [4] is -7%; in series [6], 20.6 mg.

For the compound `CCOC(=O)C(C)(C)Oc1ccc(Cl)cc1` [CLOFIBRATE], the values for the Activity in [8], in series [4] and in series [9] were 43%, 1% and 72%, respectively.
